The source of these data is ChEMBL document CHEMBL3734738, “A structure-activity relationship of non-peptide macrocyclic histone deacetylase inhibitors and their anti-proliferative and anti-inflammatory activities” (Bioorg Med Chem, 2015).

Series [1] concerns the target T1, Histone deacetylase 1 (Homo sapiens, UniProt Q13547). Briefly: Inhibition of recombinant HDAC1 (unknown origin) expressed in Escherichia coli BL21(DE3) at 10 uM after 60 mins using trichostatin A by label-free mass spectrometry-based SAMDI assay.
The target of a further series is T2, Histone deacetylase 8 (Homo sapiens, UniProt Q9BY41).
T2 sequence (Q9BY41 whole entry): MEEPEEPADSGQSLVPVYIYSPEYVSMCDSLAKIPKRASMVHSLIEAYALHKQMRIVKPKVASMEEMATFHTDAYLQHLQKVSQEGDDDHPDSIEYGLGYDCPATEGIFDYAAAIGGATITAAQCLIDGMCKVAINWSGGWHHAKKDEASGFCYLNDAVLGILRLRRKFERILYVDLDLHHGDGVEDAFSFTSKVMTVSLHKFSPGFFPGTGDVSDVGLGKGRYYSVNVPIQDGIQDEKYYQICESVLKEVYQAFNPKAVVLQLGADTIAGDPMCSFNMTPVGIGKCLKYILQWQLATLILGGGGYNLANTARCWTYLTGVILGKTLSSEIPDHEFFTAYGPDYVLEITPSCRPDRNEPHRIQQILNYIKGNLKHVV
Briefly: Inhibition of recombinant HDAC8 (unknown origin) expressed in Escherichia coli BL21(DE3) after 60 mins using trichostatin A by label-free mass spectrometry-based SAMDI assay.

For series [2], the target named is T1, Histone deacetylase 1. The series is described as follows: Inhibition of recombinant HDAC1 (unknown origin) expressed in Escherichia coli BL21(DE3) after 60 mins using trichostatin A by label-free mass spectrometry-based SAMDI assay.
In series [3] the target is T3, Protein deacetylase HDAC6 (Homo sapiens, UniProt Q9UBN7).
T3 sequence (Q9UBN7 whole entry): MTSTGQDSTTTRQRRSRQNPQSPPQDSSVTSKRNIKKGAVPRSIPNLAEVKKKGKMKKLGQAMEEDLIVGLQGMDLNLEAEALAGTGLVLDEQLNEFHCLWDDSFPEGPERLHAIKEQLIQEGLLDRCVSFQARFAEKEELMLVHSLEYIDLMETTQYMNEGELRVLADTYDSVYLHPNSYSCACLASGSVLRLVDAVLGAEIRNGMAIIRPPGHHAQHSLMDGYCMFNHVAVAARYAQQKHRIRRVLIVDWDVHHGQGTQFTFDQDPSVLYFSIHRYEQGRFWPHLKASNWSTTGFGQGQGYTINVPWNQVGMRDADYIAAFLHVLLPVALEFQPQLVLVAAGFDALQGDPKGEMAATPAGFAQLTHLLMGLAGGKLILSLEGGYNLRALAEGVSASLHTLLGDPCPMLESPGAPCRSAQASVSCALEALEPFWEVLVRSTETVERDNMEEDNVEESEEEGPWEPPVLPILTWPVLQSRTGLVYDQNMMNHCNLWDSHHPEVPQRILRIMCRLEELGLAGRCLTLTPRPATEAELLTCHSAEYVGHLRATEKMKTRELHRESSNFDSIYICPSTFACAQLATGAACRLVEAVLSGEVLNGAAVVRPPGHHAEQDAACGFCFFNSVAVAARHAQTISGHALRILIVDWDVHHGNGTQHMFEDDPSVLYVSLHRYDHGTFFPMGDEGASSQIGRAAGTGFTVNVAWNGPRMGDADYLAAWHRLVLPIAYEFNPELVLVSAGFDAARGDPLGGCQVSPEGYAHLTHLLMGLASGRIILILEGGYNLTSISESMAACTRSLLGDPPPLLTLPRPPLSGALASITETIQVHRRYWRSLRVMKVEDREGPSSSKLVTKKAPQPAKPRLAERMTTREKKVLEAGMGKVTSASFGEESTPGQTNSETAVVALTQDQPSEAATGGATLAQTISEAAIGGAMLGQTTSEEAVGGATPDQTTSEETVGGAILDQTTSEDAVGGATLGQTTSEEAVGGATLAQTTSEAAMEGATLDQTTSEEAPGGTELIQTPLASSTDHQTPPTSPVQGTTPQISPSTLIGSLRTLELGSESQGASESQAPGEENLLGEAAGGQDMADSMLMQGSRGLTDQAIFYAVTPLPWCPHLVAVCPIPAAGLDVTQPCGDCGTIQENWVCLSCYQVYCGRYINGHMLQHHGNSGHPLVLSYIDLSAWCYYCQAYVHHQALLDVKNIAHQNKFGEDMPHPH
Briefly: Inhibition of recombinant HDAC6 (unknown origin) expressed in Escherichia coli BL21(DE3) after 60 mins using trichostatin A by label-free mass spectrometry-based SAMDI assay.

The next series relates to Vero. The series is described as follows: Cytotoxicity against African green monkey Vero cells after 72 hrs by MTS assay. The series is classed as cell-based. The conditions noted are these: Chlorocebus sabaeus. In a few lines: (§1)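 Cells kept in DMEM with 10% FBS and 1% penicillin-streptomycin, seeded in 96-well plates for 24 h, then exposed to a range of drug concentrations for 72 h at 0.1% DMSO; viability read by MTS assay per manufacturer's protocol.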
Background: Tetrazolium assays rely on reduction of a dye to a coloured formazan, in cell work by metabolically active cells.

The next series deals with MCF7. The series is described as follows: Cytotoxicity against human MCF7 cells after 72 hrs by MTS assay. The series is classed as functional, cell-based. The conditions noted are these: Homo sapiens, MCF7, 72 h; read-out: IC50. In a few lines: as §1
Series [4] is described as follows: Inhibition of NTHi-induced NF-kappaB activation in human BEAS-2B cells treated 1 hr before NTHi stimulation measured after 5 hrs by luciferase assay. Type of series: cell-based. The conditions noted are these: Homo sapiens, BEAS-2B; read-out: IC50.
Series [5] deals with BEAS-2B. Briefly: Antiinflammatory activity in human BEAS2B cells assessed as inhibition of NTHi-induced TNFalpha mRNA expression at 1 uM treated 2 hrs before NTHi stimulation measured after 1.5 hrs by Q-PCR analysis. Type of series: functional, cell-based. In a few lines: (§2)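 BEAS-2B cells pretreated 2 h with inhibitor at 1 μM, then stimulated 1.5 h with NTHi; PBS-treated cells as unstimulated control. Total RNA isolated with TRIzol, reverse transcribed, and TNF-α, IL-1α, IL-1β mRNA quantified by SYBR Green real-time PCR with 500 nM primers, reactions in triplicate; mean of n=3, representative of three independent experiments.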

The species named for the next series is Homo sapiens. The conditions noted are these: at 1 µM.
Series [6] concerns BEAS-2B. The series is described as follows: Antiinflammatory activity in human BEAS2B cells assessed as inhibition of NTHi-induced IL-1alpha mRNA expression at 1 uM treated 2 hrs before NTHi stimulation measured after 1.5 hrs by Q-PCR analysis. The series is classed as functional, cell-based. The essentials: as §2
The test system of another series is A549. Briefly: Cytotoxicity against human A549 cells after 72 hrs by MTS assay. The series is classed as functional, cell-based. The conditions noted are these: Homo sapiens, A549, 72 h; read-out: IC50. The essentials: as §1
Series [7] relates to BEAS-2B. Briefly: Antiinflammatory activity in human BEAS2B cells assessed as inhibition of NTHi-induced IL-1beta mRNA expression at 1 uM treated 2 hrs before NTHi stimulation measured after 1.5 hrs by Q-PCR analysis. The series is classed as functional, cell-based. In a few lines: as §2
A short description of series [8]: Selectivity ratio of IC50 for African green monkey Vero cells to IC50 for human A549 cells. Type of series: ADME, cell-based. The conditions noted are these: Vero cells and A549 cells, read-out: Ratio IC50. In a few lines: (§3)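 Cell viability (MTS) was measured in A549, MCF-7 and Vero cells kept in DMEM with 10% FBS and 1% penicillin-streptomycin. Cells were plated 24 h before drug, then exposed to a range of concentrations for 72 h, with DMSO held at 0.1%. The ratio divides the Vero IC50 by the IC50 for the tumour line, both from this assay.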

Series [9] is described as follows: Selectivity ratio of IC50 for African green monkey Vero cells to IC50 for human MCF7 cells. The series is classed as ADME, cell-based. The conditions noted are these: Vero cells and MCF7 cells, read-out: Ratio IC50. The essentials:
as §3

A word on the inhibition: it is the drop in the measured response relative to a control, in per cent. A word on the pIC50: it is the IC50 on a negative log10 scale, so that one unit is a factor of ten.

SMILES strings stand for the structures. pIC50: −log10 of the molar value. Active and inactive are the calls of the source. The calls are words filed in the database; no cut-off is given here. Some results are limits rather than exact numbers.

T1 sequence (Q13547 whole entry): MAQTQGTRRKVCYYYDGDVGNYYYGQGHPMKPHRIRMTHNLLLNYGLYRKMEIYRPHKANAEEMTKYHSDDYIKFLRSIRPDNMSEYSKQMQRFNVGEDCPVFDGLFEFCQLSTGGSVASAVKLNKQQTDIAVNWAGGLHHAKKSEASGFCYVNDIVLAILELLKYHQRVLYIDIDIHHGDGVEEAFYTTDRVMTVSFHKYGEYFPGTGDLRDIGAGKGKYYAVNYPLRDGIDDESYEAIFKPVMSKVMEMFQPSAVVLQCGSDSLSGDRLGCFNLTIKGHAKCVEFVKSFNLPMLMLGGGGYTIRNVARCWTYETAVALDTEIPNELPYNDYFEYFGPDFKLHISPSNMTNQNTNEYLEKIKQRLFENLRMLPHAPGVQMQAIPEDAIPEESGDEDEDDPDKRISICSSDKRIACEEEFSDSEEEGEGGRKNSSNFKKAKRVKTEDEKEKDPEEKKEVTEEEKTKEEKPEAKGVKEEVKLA

Consider `CC[C@H]1OC(=O)[C@H](C)[C@@H](O[C@@H]2C[C@](C)(OC)[C@@](O)(CN(C)Cc3ccc(-c4cn(CCCC(=O)NO)nn4)cc3)[C@@H](C)O2)[C@@H](C)[C@@H](O[C@H]2O[C@@H](C)C[C@@H](N(C)C)[C@@H]2O)[C@](C)(OC)C[C@@H](C)C(=O)[C@H](C)[C@H](O)[C@]1(C)O`, for which, on Histone deacetylase 1 [1], the inhibition was 27%. The results for the pIC50 (on Histone deacetylase 8; at Histone deacetylase 1 [2]; in series [3]) were 5.60, under 5.00 and 6.44, respectively.
Consider `CC[C@@H]1OC(=O)[C@@H](C)[C@H](O[C@H]2C[C@@](C)(OC)[C@](O)(CN(C)Cc3ccc(-c4cn(CCCCCCC(=O)NO)nn4)cc3)[C@H](C)O2)[C@H](C)[C@H](O[C@@H]2O[C@H](C)C[C@H](N(C)C)[C@H]2O)[C@@](C)(OC)C[C@H](C)C(=O)[C@@H](C)[C@@H](O)[C@@]1(C)O`, for which the pIC50 is 5.81 in the series with Vero; 6.16 with MCF7; 6.71 in series [4]; 5.74 at Histone deacetylase 8; 7.62 at Histone deacetylase 1 [2]; 8.55 in series [3]. Also, in the series with A549, the pIC50 is 6.00. In addition, the inhibition result with BEAS-2B [5], in the series on BEAS-2B [6] and with BEAS-2B [7] was “Active” each time. In the series listed under Homo sapiens, the Imax is 35.6%.
With `CC[C@H]1OC(=O)[C@H](C)C(=O)[C@H](C)[C@@H](O[C@@H]2O[C@H](C)C[C@H](N(C)Cc3ccc(-c4cn(CCCCCCC(=O)NO)nn4)cc3)[C@H]2O)[C@@](C)(OC)C[C@@H](C)C2=NCCN3C(=O)O[C@@]1(C)[C@H]3[C@H]2C`, the pIC50 in the series with MCF7 was 5.70; in [4], 7.33; at Histone deacetylase 8 it was 5.82; on Histone deacetylase 1 [2], 7.68; in series [3], 8.16; in the series on A549 it was 5.66. Further, the inhibition entry in the series on BEAS-2B [5], in the series on BEAS-2B [6] and with BEAS-2B [7] was “Active” each time. Also, in the series listed under Homo sapiens, the Imax came to 35.3%.
Consider `CC[C@H]1OC(=O)[C@H](C)C(=O)[C@H](C)[C@@H](O[C@@H]2O[C@H](C)C[C@H](N(C)Cc3cccc(-c4cn(CCCCCCC(=O)NO)nn4)c3)[C@H]2O)[C@@](C)(OC)C[C@@H](C)C2=NCCN3C(=O)O[C@@]1(C)[C@H]3[C@H]2C`, for which the pIC50 in the series on Vero was under 4.70; in the series with MCF7, 6.07; at Histone deacetylase 8, 6.51; on Histone deacetylase 1 [2] it was 7.26; in series [3] it was 8.42; with A549, 5.13. Moreover, the selectivity ratio turned out to be 2.7 in [8] and 23 in series [9].
Take `CC[C@@H]1OC(=O)[C@@H](C)[C@H](O[C@H]2C[C@@](C)(OC)[C@@H](O)[C@H](C)O2)[C@@H](C)[C@H](O[C@H]2O[C@@H](C)C[C@@H](N(C)C)[C@@H]2O)[C@](C)(O)C[C@H](C)CN(Cc2ccc(-c3cn(CCCCCCC(=O)NO)nn3)cc2)[C@H](C)[C@H](O)[C@@]1(C)O`: the pIC50 with Vero was 5.18; with MCF7, 5.20; in series [4], 6.61; at Histone deacetylase 8 it was 5.77; at Histone deacetylase 1 [2], 7.79; in series [3] it was 8.33. In addition, in the series on A549, the pIC50 was 5.08. For the same compound, the inhibition entry in the series on BEAS-2B [5], in the series on BEAS-2B [6] and with BEAS-2B [7] was “Active” in each case. The compound further displayed an Imax in the series listed under Homo sapiens of 31.4%.
